According to ChEMBL document CHEMBL1145833, “Studies on the synthesis and biological properties of non-carrier-added [(125)I and (131)I]-labeled arylalkylidenebisphosphonates: potent bone-seekers for diagnosis and therapy of malignant osseous lesions” (J Med Chem, 2003):

Assays:
Details in all cases: in vivo
[1] = organism: Mus musculus; test: Distribution of compound in liver tissue of mice after 5 hr injection time was determined; type: ADME, organism-based
Procedure, shortened: (§1)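 Healthy athymic nude mice (balb/c nu/nu, 20–25 g, both sexes) received 50–400 KBq radioiodinated bisphosphonate in 100 µL phosphate buffer pH 6–7 by tail-vein injection. Three animals were sacrificed per time point. Tissues were excised, weighed and gamma-counted. Values are % injected dose per gram tissue, mean ± 1 SD, n = 3.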

[2] = organism: Rattus norvegicus; test: Distribution of compound in liver tissue of rats after 24 hr injection time was determined; type: ADME, organism-based
Procedure, shortened: (§2)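 Healthy congenitally athymic nude rats (Han rnu/rnu Rowett, 60 g, both sexes) received 0.4 MBq radioiodinated bisphosphonate in 200 µL phosphate buffer pH 7 via tail vein. Three rats were sacrificed 24 h post-injection. Excised organs were weighed and gamma-counted. Values are % injected dose per gram tissue, mean ± 1 SD of three rats.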

[3] = organism: Rattus norvegicus; test: Distribution of compound in lung tissue of rats after 24 hr injection time was determined; type: ADME, organism-based; procedure, shortened: as §2
[4] = organism: Mus musculus; test: Distribution of compound in lungs tissue of mice after 0.5 h injection time was determined; type: ADME, organism-based, Lung; procedure, shortened: as §1
[5] = organism: Mus musculus; test: Distribution of compound in lungs tissue of mice after 2 hr injection time was determined; type: ADME, organism-based, Lung; procedure, shortened: as §1
[6] = organism: Mus musculus; test: Distribution of compound in lungs tissue of mice after 24 hr injection time was determined; type: ADME, organism-based, Lung; procedure, shortened: as §1
[7] = organism: Mus musculus; test: Distribution of compound in lungs tissue of mice after 5 hr injection time was determined; type: ADME, organism-based, Lung; procedure, shortened: as §1
[8] = organism: Mus musculus; test: Distribution of compound in skull tissue of mice after 0.5 hr injection time was determined; type: ADME, organism-based; procedure, shortened: as §1
[9] = organism: Mus musculus; test: Distribution of compound in skull tissue of mice after 2 hr injection time was determined; type: ADME, organism-based; procedure, shortened: as §1
[10] = organism: Mus musculus; test: Distribution of compound in skull tissue of mice after 24 hr injection time was determined; type: ADME, organism-based; procedure, shortened: as §1
[11] = organism: Mus musculus; test: Distribution of compound in skull tissue of mice after 5 h injection time was determined; type: ADME, organism-based; procedure, shortened: as §1
[12] = organism: Rattus norvegicus; test: Distribution of compound in skull tissue of rats after 24 hr injection time was determined; type: ADME, organism-based; procedure, shortened: as §2
[13] = organism: Mus musculus; test: Distribution of compound in spleen tissue of mice after 0.5 hr injection time was determined; type: ADME, organism-based; procedure, shortened: as §1
[14] = organism: Mus musculus; test: Distribution of compound in kidneys tissue of mice after 0.5 hr injection time was determined; type: ADME, organism-based, Kidney; procedure, shortened: as §1
[15] = organism: Mus musculus; test: Distribution of compound in kidneys tissue of mice after 2 hr injection time was determined; type: ADME, organism-based, Kidney; procedure, shortened: as §1
[16] = organism: Mus musculus; test: Distribution of compound in kidneys tissue of mice after 24 hr injection time was determined; type: ADME, organism-based, Kidney; procedure, shortened: as §1
[17] = organism: Mus musculus; test: Distribution of compound in kidneys tissue of mice after 5 hr injection time was determined; type: ADME, organism-based, Kidney; procedure, shortened: as §1
[18] = organism: Mus musculus; test: Distribution of compound in liver tissue of mice after 0.5 hr injection time was determined; type: ADME, organism-based; procedure, shortened: as §1
[19] = organism: Mus musculus; test: Distribution of compound in liver tissue of mice after 24 hr injection time was determined; type: ADME, organism-based; procedure, shortened: as §1
[20] = organism: Mus musculus; test: Distribution of compound in heart tissue of mice after 2 hr injection time was determined; type: ADME, organism-based; procedure, shortened: as §1
[21] = organism: Mus musculus; test: Distribution of compound in heart tissue of mice after 24 hr injection time was determined; type: ADME, organism-based; procedure, shortened: as §1
[22] = organism: Mus musculus; test: Distribution of compound in heart tissue of mice after 5 hr injection time was determined; type: ADME, organism-based; procedure, shortened: as §1
[23] = organism: Rattus norvegicus; test: Distribution of compound in heart tissue of rats after 24 hr injection time was determined; type: ADME, organism-based; procedure, shortened: as §2
[24] = organism: Mus musculus; test: Distribution of compound in intestine tissue of mice after 0.5 hr injection time was determined; type: ADME, organism-based; procedure, shortened: as §1
[25] = organism: Mus musculus; test: Distribution of compound in intestine tissue of mice after 2 hr injection time was determined; type: ADME, organism-based; procedure, shortened: as §1
[26] = organism: Mus musculus; test: Distribution of compound in intestine tissue of mice after 24 hr injection time was determined; type: ADME, organism-based; procedure, shortened: as §1
[27] = organism: Mus musculus; test: Distribution of compound in intestine tissue of mice after 5 hr injection time was determined; type: ADME, organism-based; procedure, shortened: as §1
[28] = organism: Rattus norvegicus; test: Distribution of compound in intestine tissue of rats after 24 hr injection time was determined; type: ADME, organism-based; procedure, shortened: as §2
[29] = organism: Rattus norvegicus; test: Distribution of compound in kidney tissue of rats after 24 hr injection time was determined; type: ADME, organism-based; procedure, shortened: as §2
[30] = organism: Mus musculus; test: Distribution of compound in spleen tissue of mice after 2 hr injection time was determined; type: ADME, organism-based; procedure, shortened: as §1
[31] = organism: Mus musculus; test: Distribution of compound in spleen tissue of mice after 24 hr injection time was determined; type: ADME, organism-based; procedure, shortened: as §1
[32] = organism: Mus musculus; test: Distribution of compound in spleen tissue of mice after 5 h injection time was determined; type: ADME, organism-based; procedure, shortened: as §1
[33] = organism: Rattus norvegicus; test: Distribution of compound in spleen tissue of rats after 24 hr injection time was determined; type: ADME, organism-based; procedure, shortened: as §2
[34] = organism: Mus musculus; test: Distribution of compound in stomach tissue of mice after 0.5 hr injection time was determined; type: ADME, organism-based; procedure, shortened: as §1
[35] = organism: Mus musculus; test: Distribution of compound in stomach tissue of mice after 2 hr injection time was determined; type: ADME, organism-based; procedure, shortened: as §1
[36] = organism: Mus musculus; test: Distribution of compound in stomach tissue of mice after 24 hr injection time was determined; type: ADME, organism-based; procedure, shortened: as §1
[37] = organism: Mus musculus; test: Distribution of compound in stomach tissue of mice after 5 hr injection time was determined; type: ADME, organism-based; procedure, shortened: as §1
[38] = organism: Rattus norvegicus; test: Distribution of compound in stomach tissue of rats after 24 hr injection time was determined; type: ADME, organism-based; procedure, shortened: as §2
[39] = organism: Mus musculus; test: Distribution of compound in thyroid tissue of mice after 0.5 hr injection time was determined; type: ADME, organism-based, Thyroid gland
Procedure, shortened: (§3)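 Healthy athymic nude balb/c nu/nu mice (20–25 g) received 50–400 KBq radioiodinated bisphosphonate in 100 μL phosphate buffer, pH 6–7, by tail-vein injection. Three animals were sacrificed per time point. Thyroid-containing tissue was excised, weighed and gamma-counted. Values are % of injected dose, mean ± 1 SD of three mice.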

[40] = organism: Mus musculus; test: Distribution of compound in thyroid tissue of mice after 2 hr injection time was determined; type: ADME, organism-based, Thyroid gland; procedure, shortened: as §3
[41] = organism: Mus musculus; test: Distribution of compound in thyroid tissue of mice after 24 h injection time was determined; type: ADME, organism-based, Thyroid gland; procedure, shortened: as §3
[42] = organism: Mus musculus; test: Distribution of compound in thyroid tissue of mice after 5 h injection time was determined; type: ADME, organism-based, Thyroid gland; procedure, shortened: as §3
[43] = organism: Rattus norvegicus; test: Distribution of compound in thyroid tissue of rats after 24 hr injection time was determined; type: ADME, organism-based, Thyroid gland
Procedure, shortened: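 Healthy congenitally athymic nude rats (Han rnu/rnu Rowett, 60 g) received 0.4 MBq radioiodinated bisphosphonate in 200 μL phosphate buffer, pH 7, by tail-vein injection. Three rats were sacrificed 24 h after injection. Thyroid-containing tissue was excised, weighed and gamma-counted. Values are % of injected dose, mean ± 1 SD of three rats.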

[44] = organism: Mus musculus; test: Distribution of compound in blood tissue of mice after 0.5 hr injection time was determined; type: ADME, organism-based; procedure, shortened: as §1
[45] = organism: Mus musculus; test: Distribution of compound in blood tissue of mice after 2 hr injection time was determined; type: ADME, organism-based; procedure, shortened: as §1
[46] = organism: Mus musculus; test: Distribution of compound in blood tissue of mice after 24 hr injection time was determined; type: ADME, organism-based; procedure, shortened: as §1
[47] = organism: Mus musculus; test: Distribution of compound in blood tissue of mice after 5 h injection time was determined; type: ADME, organism-based; procedure, shortened: as §1
[48] = organism: Rattus norvegicus; test: Distribution of compound in blood tissue of rats after 24 hr injection time was determined; type: ADME, organism-based; procedure, shortened: as §2
[49] = organism: Mus musculus; test: Distribution of compound in femur tissue of mice after 0.5 hr injection time was determined; type: ADME, organism-based; procedure, shortened: as §1
[50] = organism: Mus musculus; test: Distribution of compound in femur tissue of mice after 2 hr injection time was determined; type: ADME, organism-based; procedure, shortened: as §1
[51] = organism: Mus musculus; test: Distribution of compound in femur tissue of mice after 24 hr injection time was determined; type: ADME, organism-based; procedure, shortened: as §1
[52] = organism: Mus musculus; test: Distribution of compound in femur tissue of mice after 5 hr injection time was determined; type: ADME, organism-based; procedure, shortened: as §1
[53] = organism: Rattus norvegicus; test: Distribution of compound in femur tissue of rats after 24 h injection time was determined; type: ADME, organism-based; procedure, shortened: as §2
[54] = organism: Mus musculus; test: Distribution of compound in heart tissue of mice after 0.5 hr injection time was determined; type: ADME, organism-based; procedure, shortened: as §1
[55] = organism: Mus musculus; test: Distribution of compound in liver tissue of mice after 2 h injection time was determined; type: ADME, organism-based; procedure, shortened: as §1

Injected [1]: 2.51%
Injected [2]: 0.18%
Injected [3]: 0.05%
Injected [4]: 5.41%
Injected [5]: 1.2%
Injected [6]: 0.54%
Injected [7]: 0.61%
Injected [8]: 24.61%
Injected [9]: 26.49%
Injected [10]: 21.34%
Injected [11]: 19.14%
Injected [12]: 5.84%
Injected [13]: 2.02%
Injected [14]: 18.64%
Injected [15]: 13.3%
Injected [16]: 5.16%
Injected [17]: 7.17%
Injected [18]: 3.88%
Injected [19]: 2.27%
Injected [20]: 0.82%
Injected [21]: 0.18%
Injected [22]: 0.4%
Injected [23]: 0.04%
Injected [24]: 1.07%
Injected [25]: 1%
Injected [26]: 0.16%
Injected [27]: 0.45%
Injected [28]: 0.03%
Injected [29]: 0.36%
Injected [30]: 0.77%
Injected [31]: 0.49%
Injected [32]: 0.47%
Injected [33]: 0.09%
Injected [34]: 3.22%
Injected [35]: 1.79%
Injected [36]: 0.13%
Injected [37]: 0.38%
Injected [38]: 0.05%
Injected [39]: 0.51%
Injected [40]: 0.19%
Injected [41]: 0.06%
Injected [42]: 0.49%
Injected [43]: 0.02%
Injected [44]: 15.92%
Injected [45]: 1.36%
Injected [46]: 0.09%
Injected [47]: 0.82%
Injected [48]: 0.01%
Injected [49]: 45.03%
Injected [50]: 45.54%
Injected [51]: 37.79%
Injected [52]: 30.3%
Injected [53]: 16.44%
Injected [54]: 3.35%
Injected [55]: 3.36%
SMILES: O=P(O)(O)C(O)(Cc1cccc(I)c1)P(=O)(O)O
